Activity calls are given as the source filed them. The calls are words filed in the database; no cut-off is given here.
Experiments:
[1] = system: Candida albicans; assay: Antifungal activity against Candida albicans assessed as increase in pseudomycelial fungal cells with reduction in mycelial formation at 0.27 to 1.06 microg/ml measured after 8 hrs by inverted microscopic analysis; type: functional, organism-based; settings: dose 0.27-1.06 µg/ml
Summary of the method: (§1)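 Hyphae were induced in SD+10% FBS or in Spider medium. Log-phase cells at 1×10^5 CFU/mL final, 1 mL per well in 24-well plates, 3 wells per group. Drug at 0.27, 0.53 or 1.06 µg/mL, fluconazole, or no-drug control. Incubated at 30 °C; hyphal formation observed and photographed by inverted microscope at 4 h and 8 h.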

[2] = system: Candida albicans; assay: Antifungal activity against Candida albicans assessed as inhibition of yeast state o mycelium state transformation at 0.27 to 1.06 microg/ml measured after 4 to 8 hrs by inverted microscopic analysis; type: functional, organism-based; settings: dose 0.27-1.06 µg/ml, time 4-8 hrs; summary of the method: as §1
[3] = system: Candida albicans; assay: Antifungal activity against Candida albicans SC5314 assessed as inhibition of fungal growth measured up to 48 hrs by time-killing curve analysis; type: functional, organism-based
Summary of the method: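 Log-phase cells at 1×10^5 CFU/mL in SDB, 10 mL per group. Drug at 0.27, 0.53 or 1.06 µg/mL, plus fluconazole and untreated controls. Shaken 150 r/min at 30 °C. Samples taken at 0, 4, 8, 12, 24, 36 and 48 h and read at A630, triplicate wells. Absorbance plotted against time.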

[4] = system: Candida albicans; assay: Antibiofilm activity in Candida albicans SC5314 assessed as appearance of short mycelia at 0.27 microg/ml measured after 24 hrs by inverted microscopic analysis; type: functional, organism-based; settings: dose 0.27 µg/ml
Summary of the method: (§2)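 Log-phase C. albicans in RPMI1640+10% FBS at 1×10^5 CFU/mL allowed to adhere in 24-well plates for 90 min at 30 °C; unattached medium removed. 1 mL medium with drug (0.27, 0.53, 1.06 µg/mL) or without drug added; 24 h at 30 °C. Biofilm stained with crystal violet 30 min, washed 3× with PBS, viewed by inverted microscope.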

[5] = system: 16HBE14o-; assay: Cytotoxicity against human 16HBE14o- cells assessed as reduction in cell viability at <=4 microg/ml incubated for 48 hrs by CCK8 assay; type: toxicity, cell-based; settings: dose < 4 µg/ml
Summary of the method: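 16HBE cells in RPMI1640 with 10% FBS and 1% antibiotics, seeded in 96-well plates and attached for 24 h at 37 °C. Drug serially diluted 5-fold from 100 µg/mL in complete medium, with growth and blank controls. Exposure 48 h, then viability read with CCK8 reagent.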

[6] = system: Candida albicans; assay: Antibiofilm activity in Candida albicans SC5314 assessed as appearance of fungal cells in yeast shape with few mycelia measured after 24 hrs by inverted microscopic analysis; type: functional, organism-based; settings: dose 0.27-1.06 µg/ml; summary of the method: as §2
[7] = system: Candida albicans; assay: Antibiofilm activity in Candida albicans SC5314 assessed as appearance of yeast form of fungal cells at 0.27 microg/ml measured after 24 hrs by inverted microscopic analysis; type: functional, organism-based; settings: dose 0.27 µg/ml; summary of the method: as §2
[8] = system: Candida albicans; assay: Induction of morphological changes in Candida albicans assessed as effect on cytoplasmic structure at 0.53 to 1.06 microg/ml incubated for 16 to 24 hrs by transmission electron microscopic analysis; type: functional, organism-based; settings: dose 0.53-1.06 µg/ml, time 16-24 hrs
Summary of the method: (§3)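 C. albicans at 5×10^5 CFU/mL in SDB shaken with drug (0.27, 0.53, 1.06 µg/mL), fluconazole or no drug at 30 °C, 150 r/min, for 16-24 h. Pellets washed with PBS and fixed in cold 3% paraformaldehyde/2.5% glutaraldehyde at 4 °C, then 1% OsO4. Dehydrated in acetone and embedded in Epon-812. 60-90 nm sections stained with uranyl acetate and lead citrate, imaged by TEM.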

[9] = system: Candida albicans; assay: Induction of morphological changes in Candida albicans assessed as blurred boundary between cell wall and cell membrane at 0.53 to 1.06 microg/ml incubated for 16 to 24 hrs by transmission electron microscopic analysis; type: functional, organism-based; settings: dose 0.53-1.06 µg/ml, time 16-24 hrs; summary of the method: as §3
[10] = system: Candida albicans; assay: Antibiofilm activity in Candida albicans SC5314 assessed as appearance of fungal cells in pseudomycelial shape with few mycelia measured after 24 hrs by inverted microscopic analysis; type: functional, organism-based; settings: dose 0.27-1.06 µg/ml; summary of the method: as §2

O=C(Cn1cc(COC(Cn2ccnc2)c2ccc(Cl)cc2Cl)nn1)c1ccc2ccccc2c1 (stereo not given)
Activity [1]: Active | Activity [2]: Active; Better Than That Of Fluconazole Group | Activity [3]: Active | Activity [4]: Active | Activity [5]: Non-toxic | Activity [6]: Dose-dependent-effect | Activity [7]: Active | Activity [8]: Active | Activity [9]: Active | Activity [10]: Dose-dependent-effect
